Experimental data reported in ChEMBL document CHEMBL3352355, “Synthesis of novel polysubstituted (2SR,4RS)-2-heteroaryltetrahydro-1,4-epoxy-1-benzazepines and cis-2-heteroaryl-4-hydroxytetrahydro-1H-1-benzazepines as antiparasitic agents” (Eur J Med Chem, 2014).

Assays:
[1] = Selectivity index, ratio of CC50 for human THP1 cells to IC50 for promastigote stage of Leishmania infantum; format: functional, THP-1
In short: (§1)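 Selectivity index was calculated as CC50 in Vero (T. cruzi) or THP-1 (L. infantum) cells divided by parasite IC50. Both values came from 72 h mammalian-cell MTT assays and the parasite assays; SI ≥ 3 was defined as parasite-selective.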

Leishmania infantum [2] = experiment: Antiparasitic activity against amastigote stage of Leishmania infantum infected in THP1 cells assessed as parasite growth inhibition after 24 hrs by hemocytometery; format: functional, organism-based, THP-1
In short: (§2)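 Host cells were Vero for T. cruzi (infected with tissue-derived trypomastigotes) and THP-1 (PMA-transformed, 10 ng/mL) for L. (L.) infantum (infected with late-phase promastigotes), at 1:10 cell:parasite for 24 h. Serial dilutions were given as two doses, the second on day 3 with a medium change. Read-out was % infected cells on methanol-fixed, Giemsa-stained slides (300 cells). IC50 came from sigmoidal regression; experiments in duplicate, concentrations in triplicate.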

Trypanosoma cruzi [3] = experiment: Antiparasitic activity against epimastigote stage of Trypanosoma cruzi infected in Vero cells assessed as parasite growth inhibition […] by hemocytometery; format: functional, organism-based
In short: (§3)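 Exponential-phase T. cruzi Sylvio X10 epimastigotes (LIT medium with hiFCS) or L. (L.) infantum MHOM/BR/74/PP75 promastigotes (RPMI 1640, hemin, HEPES, 10% hiFCS) were exposed to threefold serial dilutions (0.3–300 µg/mL) for 72 h at 28 °C. Viable parasites were counted by hemocytometer with 0.25% eosin yellow. IC50 came from sigmoidal regression, given as mean ± SD.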

Trypanosoma cruzi [4] = experiment: Antiparasitic activity against amastigote stage of Trypanosoma cruzi infected in Vero cells assessed as parasite growth inhibition after 24 hrs by hemocytometery; format: functional, organism-based; in short: as §2
[5] = Cytotoxicity against human THP1 cells; format: cell-based; details: THP-1 cells
In short: (§4)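 Vero monolayers or THP-1 cells (made adherent with 10 ng/mL PMA), in RPMI 1640 with 10% hiFCS, were exposed to compound (0.3–300 µg/mL) for 72 h at 37 °C, 5% CO2. Viability was measured by MTT, with formazan dissolved in DMSO and read at 580 nm. % cytotoxicity was calculated against untreated cells; CC50 came from sigmoidal regression, given as mean ± SD.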

[6] = Cytotoxicity against African green monkey Vero cells; format: cell-based; details: chlorocebus sabaeus; in short: as §4
Leishmania infantum [7] = experiment: Antiparasitic activity against promastigote stage of Leishmania infantum infected in THP1 cells assessed as parasite growth inhibition […] by hemocytometery; format: functional, organism-based; details: THP-1; in short: as §3
[8] = Selectivity index, ratio of CC50 for African green monkey Vero cells to IC50 for epimastigote stage of Trypanosoma cruzi; format: functional; in short: as §1
Leishmania infantum [9] = experiment: Antiparasitic activity against promastigote stage of Leishmania infantum assessed as parasite growth inhibition after 72 hrs by hemocytometery
[10] = Selectivity index, ratio of CC50 for human THP1 cells to IC50 for amastigote stage of Leishmania infantum; format: functional, THP-1; in short: as §1
[11] = Selectivity index, ratio of CC50 for African green monkey Vero cells to IC50 for amastigote stage of Trypanosoma cruzi; format: functional; in short: as §1
[12] = Leishmania infantum, THP-1, 24 h, read-out: IC50
[13] = Trypanosoma cruzi, Vero, 24 h, read-out: IC50

Row | Compound | IC50 (Trypanosoma cruzi [3]) | IC50 (Trypanosoma cruzi [4]; [13]) | Selectivity Index [1] | IC50 (Leishmania infantum [2]; [12]) | CC50 [5] | CC50 [6] | IC50 (Leishmania infantum [7]) | Selectivity Index [8] | IC50 (Leishmania infantum [9]) | Selectivity Index [10] | Selectivity Index [11] | IC50 (Leishmania infantum [2]; thp-1) | IC50 (Trypanosoma cruzi [4]; vero)
1 | O[C@@H]1Cc2cc(OC(F)(F)F)ccc2N[C@H](c2cccs2)C1 | 87.8 µM | > 101 µM | 4.4 | > 101 µM | 61.5 µM | 20.4 µM | 13.8 µM | 0.2 |  |  |  |  | 
2 | Cc1ccsc1[C@@H]1C[C@H]2Cc3ccccc3N1O2 (racemic) | 27.6 µM | 134 µM | 6.7 | 368 µM | 377 µM | 453 µM |  | 16.4 | 56.6 µM | 1 | 3.4 |  | 
3 | Clc1ccc2c(c1)C[C@@H]1C[C@@H](c3ccc(Br)s3)N2O1 (racemic) | 14.7 µM | 23.9 µM | >117.9 | 65.2 µM | > 1690 µM | 1660 µM |  | 113.4 | 14.3 µM | >25.9 | 69.8 |  | 
4 | Fc1ccc2c(c1)C[C@@H]1C[C@@H](c3cccs3)N2O1 (racemic) | 104 µM | 103 µM | 86.6 | 177 µM | 991 µM | 1400 µM |  | 13.5 | 11.5 µM | 5.6 | 13.5 |  | 
5 | Cc1ccsc1[C@@H]1C[C@H]2Cc3cc(F)ccc3N1O2 (racemic) | 102 µM | 330 µM | 2.9 | 204 µM | 221 µM | 601 µM |  | 5.9 | 75.9 µM | 1.1 | 1.8 |  | 
6 | Cc1ccc([C@@H]2C[C@H]3Cc4ccccc4N2O3)o1 (racemic) | 92.9 µM | > 415 µM | 14.5 | 398 µM | 394 µM | 533 µM |  | 5.7 | 27.3 µM | 1 |  |  | 
7 | FC(F)(F)Oc1ccc2c(c1)C[C@@H]1C[C@@H](c3ccco3)N2O1 (racemic) | 166 µM | 319 µM | 19.9 | 172 µM | 319 µM | 93.4 µM |  | 0.6 | 16 µM | 1.9 | 0.3 |  | 
8 | Cc1ccc([C@@H]2C[C@H]3Cc4cc(OC(F)(F)F)ccc4N2O3)o1 (racemic) | 89.2 µM | 212 µM | 16.3 | > 308 µM | 176 µM | 414 µM |  | 4.6 | 10.8 µM |  | 2 |  | 
9 | c1csc([C@@H]2C[C@H]3Cc4ccccc4N2O3)c1 (relative stereo) | 198 µM | > 411 µM | 45.7 | 406 µM | 727 µM | 2310 µM |  | 11.6 | 15.9 µM | 1.8 |  |  | 
10 | O[C@@H]1Cc2ccccc2N[C@H](c2cccs2)C1 (relative stereo) | 219 µM | > 408 µM | 5.3 | 138 µM | 773 µM | 986 µM |  | 4.5 | 146 µM | 5.6 |  |  | 
11 | O[C@@H]1Cc2ccccc2N[C@H](c2ccco2)C1 (relative stereo) | 884 µM | > 436 µM | 0.3 | > 436 µM | 236 µM | > 1310 µM | 696 µM | >1.5 |  |  |  |  | 
12 | C[C@@H]1[C@H](O)[C@@H](C)/C=C/C=C/C=C/C=C/C=C/C=C/C=C/[C@H](O[C@@H]2O[C@H](C)[C@@H](O)[C@H](N)[C@@H]2O)C[C@@H]2O[C@](O)(C[C@@H](O)C[C@@H](O)[C@H](O)CC[C@@H](O)C[C@@H](O)CC(=O)O[C@H]1C)C[C@H](O)[C@H]2C(=O)O [AMPHOTERICIN B] |  |  | 927.5 | 0.01 µM | 29.7 µM |  |  |  | 0.03 µM | 456.6 |  |  | 

Second part, led by results:

Row | IC50 (Trypanosoma cruzi [3]) | IC50 (Trypanosoma cruzi [4]; [13]) | Compound | Selectivity Index [1] | IC50 (Leishmania infantum [2]; [12]) | CC50 [5] | CC50 [6] | IC50 (Leishmania infantum [7]) | Selectivity Index [8] | IC50 (Leishmania infantum [9]) | Selectivity Index [10] | Selectivity Index [11] | IC50 (Leishmania infantum [2]; thp-1) | IC50 (Trypanosoma cruzi [4]; vero)
13 | 177 µM | > 405 µM | O[C@@H]1Cc2cc(F)ccc2N[C@H](c2ccoc2)C1 | 1.9 | > 405 µM | 689 µM | 1040 µM | 365 µM | 5.9 |  |  |  |  | 
14 | 22.8 µM | 131 µM | Cc1ccc([C@@H]2C[C@H](O)Cc3ccccc3N2)s1 (relative stereo) | 5.5 | > 128 µM | 608 µM | 956 µM |  | 41.9 | 111 µM |  | 7.3 |  | 
15 | 47.9 µM | 41.5 µM | Cc1ccsc1[C@@H]1C[C@H](O)Cc2cc(Cl)ccc2N1 (relative stereo) | 2.5 | > 341 µM | 181 µM | 200 µM |  | 4.2 | 72.9 µM |  | 4.8 |  | 
16 | 164 µM | 123 µM | Cc1ccc([C@@H]2C[C@H](O)Cc3cc(F)ccc3N2)s1 (relative stereo) | 18.5 | > 120 µM | 312 µM | 801 µM | 16.9 µM | 4.9 |  |  | 6.53 |  | 
17 | 45.9 µM | > 120 µM | Cc1ccsc1[C@@H]1C[C@H](O)Cc2cc(F)ccc2N1 (relative stereo) | 28.9 | > 120 µM | 1810 µM | 243 µM | 62.5 µM | 5.3 |  |  |  |  | 
18 | 65.7 µM |  | Cc1ccc([C@@H]2C[C@H](O)Cc3cc(OC(F)(F)F)ccc3N2)s1 (relative stereo) | 8.6 |  | 98 µM | 23.9 µM | 11.3 µM | 0.4 |  |  |  | ND(toxic) | ND(toxic)
19 | 10.7 µM |  | Cc1ccsc1[C@@H]1C[C@H](O)Cc2cc(OC(F)(F)F)ccc2N1 (relative stereo) | 5.5 | > 97.1 µM | 89.7 µM | 26.7 µM | 16.4 µM | 2.5 |  |  |  |  | ND(toxic)
20 | 120 µM | > 411 µM | Cc1ccc([C@@H]2C[C@H](O)Cc3ccccc3N2)o1 (relative stereo) | 1.4 | > 411 µM | 262 µM | 370 µM | 189 µM | 3.1 |  |  |  |  | 
21 | 61.8 µM | 323 µM | Cc1ccc([C@@H]2C[C@H](O)Cc3cc(Cl)ccc3N2)o1 (relative stereo) | >9.9 | > 361 µM | > 1080 µM | 300 µM | 110 µM | 4.9 |  |  | 0.93 |  | 
22 | 115 µM | > 383 µM | Cc1ccc([C@@H]2C[C@H](O)Cc3cc(F)ccc3N2)o1 (relative stereo) | >8.1 | > 383 µM | > 1150 µM | 823 µM | 141 µM | 7.2 |  |  |  |  | 
23 | 606 µM | > 106 µM | O[C@@H]1Cc2cc(OC(F)(F)F)ccc2N[C@H](c2ccco2)C1 (relative stereo) | 2.9 | > 106 µM | 134 µM | 166 µM | 45.9 µM | 0.3 |  |  |  |  | 
24 | 42.7 µM | > 102 µM | Cc1ccc([C@@H]2C[C@H](O)Cc3cc(OC(F)(F)F)ccc3N2)o1 (relative stereo) | 9.7 | > 102 µM | 124 µM | 82.1 µM | 12.8 µM | 1.9 |  |  |  |  | 
